The list is not random: actives were taken first. Their share in the collection is about 3.8%.
B2AR ag: beta2AR agonists driving receptor internalization, primary screen, cell-based, FAP fluorogen, flow cytometry | response, % (no concentration beside the values) | Beta-2 adrenergic receptor (Homo sapiens), P07550 | 340,000 tested, 0.43% active | Am2.2-beta2AR cells | AID 504454, 2011;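 active means response above a set limit, near 3 SD of response in nonfluorescent compounds, cut at about 42% in these data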
Target sequence (P07550 whole entry, looked up): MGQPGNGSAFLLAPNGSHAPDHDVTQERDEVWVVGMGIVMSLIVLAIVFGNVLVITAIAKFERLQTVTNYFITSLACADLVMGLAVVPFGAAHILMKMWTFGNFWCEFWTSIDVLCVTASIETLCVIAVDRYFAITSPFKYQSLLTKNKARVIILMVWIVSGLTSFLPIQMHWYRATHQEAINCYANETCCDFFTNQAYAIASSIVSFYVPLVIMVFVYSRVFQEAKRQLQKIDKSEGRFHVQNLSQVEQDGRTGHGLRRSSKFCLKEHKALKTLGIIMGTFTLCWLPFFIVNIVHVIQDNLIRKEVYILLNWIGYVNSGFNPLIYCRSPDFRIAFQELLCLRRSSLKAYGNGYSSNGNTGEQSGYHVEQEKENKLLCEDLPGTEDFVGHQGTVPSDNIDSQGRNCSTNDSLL
V-ATPase pHluor: regulators of yeast V-ATPase proton pumping, primary screen, pHLuorin cytosolic pH fluorescence; S. cerevisiae; response, % at 10 µM; 350,000 tested, 0.37% active; in the data active means response mostly above about 7.3%, no sharp cut-off; inactive means mostly below about 5.4%; further: actives read high
MPTP inh: mitochondrial permeability transition pore inhibitors, primary screen, biochemical, isolated mouse mitochondria, absorbance | Ca2+ swelling absorbance, 30 min | inhibition, % at 10 µM | 360,000 tested, 1.4% active;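 active means inhibition of 50% or more, scaled per plate between neutral and stimulator controls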;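 further: 0% = DMSO wells given calcium and 100% = 1 mM EGTA wells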
T cell modulator: modulators of CD8 T cell-vesicle binding, primary screen, mouse 2C CD8+ T cells, flow cytometry | 2C CD8+ T cell-vesicle binding; hits give low values | response (vesicle binding), % at 7 µM | 330,000 tested, 0.068% active | AID 2052, 2009;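 active means response, share of CD8 T cells binding vesicles, and their 90th percentile fluorescence all below set limits, cut at about 80% in these data, passing the limit was not always enough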;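 further: values below 100% mean blocked vesicle binding to the CD8+ T cells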
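Incubation: binding step 1.5 h, 37 °C, antibody labelling 20 min, ice; system: murine 2C transgenic CD8+ T lymphocytes; technique: cytometric PE anti-B7-1 and Alexa647 anti-CD8 signals after 1% paraformaldehyde fixation; also added: QL9-charged Drosophila Ld/ICAM-1/B7-1 vesicles; control set: naked versus QL9-loaded vesicles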
rCAG RNA binder: binders of r(CAG) RNA repeats, primary screen, biochemical, fluorescence; AID 651821, 2012; inhibition, % at 3 µM; 370,000 tested, 1.3% active; r(CAG) RNA repeat, TO-PRO-1 dye displacement fluorescence;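 active means inhibition above the plate cutoff, the mean of all test compounds on that plate plus 3 SD, cut at about 35% in these data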;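 further: 0% = DMSO alone and 100% = 100 µM mitoxantrone as full dye displacement; higher means more dye released from RNA so lower well fluorescence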
Granule exo inh: LAMP-1 surface exposure blockers, TALL-104 cells – cell-based, flow cytometry, MLPCN library, primary screen | TALL-104 LAMP-1 surface exposure; cells stimulated with thapsigargin and PMA | inhibition, % at 10 µM | 360,000 tested, 0.66% active;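 active means inhibition above about 55%, limit read from the data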
Starred values were filed as active, the others as inactive; i = inactive; · = no result given; + = active, no number.

SMILES	B2AR ag	V-ATPase pHluor	MPTP inh	T cell modulator	rCAG RNA binder	Granule exo inh
COc1cccc(CNC(=O)[C@H]2CCCN2C(=O)[C@H]2CCCN2C(=O)c2ccc(F)c(C(F)(F)F)c2)c1	·	·	·	·	-2	·
CCCCOc1ccc(C(=O)N/N=C/c2ccc(OCCN3CCCCC3)c(OC)c2)cc1	43*	-9	-1	643	-2	-4
COc1cccc(/C=N/Nc2ncnc3c2[nH]c2ccc(C)cc23)c1OC	52*	0	8	260	9	-2
O=[N+]([O-])c1c(NCCCO)cc(Sc2nc3ccccc3s2)c2nonc12	96*	0	13	208	·	40
Cc1cn(-c2cc(NC(=O)c3ccc(C)c(NC(=O)c4cccc(-c5cn[nH]c(=O)c5)c4)c3)cc(C(F)(F)F)c2)cn1	78*	4	0	742	·	0
Cc1c(Nc2cc(Cl)c3nonc3c2[N+](=O)[O-])c(=O)n(-c2ccccc2)n1C	89*	4	0	·	1	8
O=C(N[C@H](C(=O)N1CCC[C@H]1C(=O)NCc1ccccc1)c1ccccc1)C1CCCC1	·	·	·	·	0	·
O=C(/C=C/c1ccc(-c2ccccc2)o1)c1ccccc1	3	5	3	335	22	78*
COc1ccc(-c2nc(=S)[nH][nH]2)cc1	-7	2	-2	275	1	56*
COc1ccc(NC(C)=O)cc1NC(=O)CN1CCN(S(=O)(=O)c2ccc(C(C)C)cc2)CC1	9	19*	1	606	-3	9
CS(=O)(=O)N1CCC(C(=O)NCC2COc3ccccc3O2)CC1 (stereo not drawn)	·	·	·	·	1	·
Fc1cccc(Cn2ccc3ccc(-c4ccc5ccn(Cc6ccccc6)c5c4)cc32)c1	·	·	·	·	17	·
O=C(OCc1c(Cl)cccc1Cl)c1cccnc1Cl	3	-2	3	317	-2	2
Cc1ccc(S(=O)(=O)CCC(=O)OCC(=O)N2CCN(c3ccccc3)CC2)cc1	5	0	0	255	-8	-5
Cc1oc(-c2cc3c(cc2Cl)OCO3)nc1CN1CCCC(C(=O)N2CCOCC2)C1 (stereo not drawn)	-10	16*	-1	223	-6	-2
CC(=O)N1CCN(c2cc(N3CCCC3)c(F)cc2[N+](=O)[O-])CC1	0	-4	0	203	-5	-4
O=C(c1c[nH]c(C(=O)C(Cl)(Cl)Cl)c1)c1c(F)cccc1F	46*	2	0	347	0	14
O=C(Nc1ccc(F)cc1)OCc1cn(Cc2ccc(F)cc2F)nn1	·	·	·	·	-1	·
CCC(=O)Nc1ccc(Cl)c(NC(=O)c2cccnc2)c1	1	-4	0	622	2	-5
CCOC(=O)N1CCN(C(=O)CNC(=O)c2nn(-c3ccc(OC)c(OC)c3)c(=O)c3ccccc23)CC1	14	-2	-2	164	1	-9
Fc1ccc(-n2c(CN3CCCCC3)n[nH]c2=S)cc1	-3	14*	1	212	-4	-3
O=C(O)COc1ccccc1C=NNC(=O)Cc1cc(=O)[nH][nH]1	·	·	·	·	7	·
COc1ccccc1NC(=O)c1ccccc1NC(=O)c1cccs1	-1	4	2	205	6	1
COC(=O)C1CN(C2CCCC2)CCS(=O)(=O)N1Cc1cn(Cc2ccc(F)cc2)nn1 (stereo not drawn)	·	·	·	·	1	·
CN(C)c1nc(SCC(=O)Nc2ccc(Cl)c(Cl)c2)nc(N2CCOCC2)n1	3	0	1	249	4	74*
SMILES	B2AR ag	V-ATPase pHluor	MPTP inh	T cell modulator	rCAG RNA binder	Granule exo inh
S=C(Nc1ccc(Cl)cc1)NC1CCN(Cc2ccccc2)CC1	15	-6	10	260	-3	69*
O=C(CSc1ccc2nnc(-c3ccc(Cl)cc3)n2n1)N1CCCC1	-25	14*	0	954	1	-3
COc1ccc(C2COC(=O)C2=N)c(NC(=O)c2ccc(Cl)cc2)c1 (stereo not drawn)	-11	4	0	0.0*	2	0
CCOC(=O)CC[C@H]1CC[C@]2(CCCN(C(=O)c3ccccc3)C2)O1	·	·	·	·	0	·
C/C(=N\NC(=O)C(c1ccccc1)c1ccccc1)c1ccccn1	46*	0	-2	222	0	0
COc1ccc(NC(=O)c2cccs2)cc1	-14	21*	-12	300	1	0
Cc1c(CCC(=O)NCCCCCC(=O)O)c(=O)oc2cc3occ(-c4ccccc4)c3cc12	1	3	8	149	10	-1
CCCC[C@H]1C2CC(OC(=O)NCc3ccc(Cl)cc3)C(C2)[C@H]2CCCCN21 (stereo partly drawn)	·	·	·	·	-2	·
CCOC(=O)c1cc2c(=Cc3ccc(N(C)C)cc3)c3ccccc3n2[n+]1C	-173	5	32	·	17	67*
O=C(O)c1ccc(NC2=C(Cl)C(=O)c3ccccc3C2=O)cc1	96*	1	7	143	2	70*
Cc1ccc(F)cc1NCC(=O)Nc1ccc(Cl)cc1F	-1	-1	3	498	-3	4
CCN1C/C(=C\c2cccc([N+](=O)[O-])c2)C(=O)/C(=C/c2cccc([N+](=O)[O-])c2)C1	85*	7	0	·	12	83*
CC(=O)NC(CC(=O)Nc1ccc(S(=O)(=O)Nc2nccs2)cc1)c1ccccc1 (stereo not drawn)	-3	1	0	·	8	3
COc1cccc(CNC(=O)[C@H]2CCCN2C(=O)[C@H]2CCCN2C(=O)c2ccccc2C(F)(F)F)c1	·	·	·	·	-1	·
COc1cc(/C=C2/CC/C(=C/c3ccc(O)c(OC)c3)C2=O)ccc1O	-12	-1	15	557	26	86*
Clc1ccc([C@H]2OC[C@@]3(CNCCc4c[nH]c5ccccc45)CS[C@H](c4ccc(Cl)cc4)N23)cc1	·	·	·	·	3	·
Cc1ccc(NN2C(=O)C=C(c3ccc(Cl)cc3)C2=O)cc1	3	8	0	116	11	39
Cc1nc2ccccc2c(=O)n1NC(=O)Cc1ccc(Br)cc1	4	5	1	112	1	0
Cc1ccccc1OCC(=O)NC1=NCCS1	-12	17*	1	i	3	-1
Cc1cccc(C)c1NC(=O)C1CCCN1S(=O)(=O)c1cccc2cccnc12 (stereo not drawn)	·	·	·	·	1	·
CC(=O)Nc1ccc2nc(NC(=O)COc3ccccc3C)sc2c1	-2	1	-2	335	8	0
COc1ccc(S[C@]2(C(=O)N3CCCC3)CC(=O)N(S(=O)(=O)c3ccc(F)cc3)[C@@H]2c2ccc(OC)cc2)cc1	·	·	·	·	11	·
COC(=O)c1ccc(=O)c2nc3/c(=C/O)c(O)cc(=O)c3[nH]c12	-1	-1	5	194	69*	-4
COc1ccccc1CCNC(C)CCc1ccc(O)cc1 (stereo not drawn)	2	1	0	337	1	4

Assay outcomes (PubChem BioAssay)
